CSC inhib: cancer stem cell viability inhibitors, primary screen, luminescence; cancer stem cell-like cells viability; inhibition, % at 7.5 µM; actives 1.1% (n = 300,000); in the data active = inhibition above about 75%; inconclusive = no clear call, values can overlap the other calls; tested in HMLE shEcad cells
SKKanGAS inh: S. pyogenes SKKanGAS growth inhibitors in kanamycin, primary screen, streptokinase expression inhibitor project, SKKanGAS strain, BacTiter-Glo luminescence. 6 h. inhibition, % at 7.5 µM. actives 1.3% (n = 300,000). AID 1662, 2009;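 active = mean replicate score, as percent of positive control median, at least 50; inconclusive = mean below 50 but one replicate at or above 50; inactive = mean and every replicate below 50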;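 note: strain carries kanamycin resistance gene driven by streptokinase promoter and grows in 40 µg/ml kanamycin; loss of luminescence reflects streptokinase promoter inhibition or plain growth inhibition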
Calb FLC: C. albicans growth inhibition with fluconazole, primary screen, CaCi-2 strain, Alamar Blue fluorescence | actives 0.57% (n = 300,000) | growth inhibition, % (no concentration beside the values) | C. albicans CaCi-2 (fluconazole-resistant clinical isolate) + fluconazole, 48 h;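 active = growth inhibition above about 58% in most replicates, limit read from the data, passing the limit was not always enough; inconclusive = exactly half the replicates above a set limit; inactive = most replicates below a set limit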;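 note: all wells also contain fluconazole at 8 µg/ml as a sub-toxic cotreatment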
Mdm2-MdmX inh: inhibitors of human Mdm2-MdmX association, primary screen, cell-based, luminescence, split luciferase, SaOS-2, uHTS. SaOS-2 split-luciferase Mdm2/MdmX complementation. actives 3% (n = 330,000). Protein Mdm4 (Homo sapiens) + E3 ubiquitin-protein ligase Mdm2 (Homo sapiens), …. AID 485346, 2010. inhibition, % at 8 µM;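 active = inhibition of at least 50% at 8 µM in the primary screen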
T cruzi inh: inhibitors of intracellular T. cruzi growth, primary screen, luminescence, NIH3T3 host cells | AID 1885, 2009 | actives 1.4% (n = 300,000) | T. cruzi beta-gal in NIH3T3, 90 h | inhibition, % (concentration not given with the values);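 active = mean inhibition across valid replicates above about 55%, limit read from the data; inconclusive = mean below that limit but half or more replicates reach it; inactive = mean below it, under half of replicates reach it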;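 note: signal also drops with host cell toxicity which is not excluded here; higher percent means less beta-gal luminescence so fewer parasites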
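Assay system: NIH/3T3 host cells with β-galactosidase reporter T. cruzi; input: 5,000 host fibroblasts per well; compound: single 50 nL compound addition per well in DMSO; timing: ≥90 h infection period, 3 h prior cell attachment; measured by: GalScreen β-gal luminescence, detergent lysis, 60 min; evaluation: percent inhibition of parasite-derived β-gal signal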
Beta cell apopt: inhibitors of cytokine-induced beta cell apoptosis, primary screen, luminescence; AID 435005, 2010; protection from apoptosis, % (test concentration not listed); actives 0.8% (n = 300,000); INS-1E cytokine-induced death, ATP luminescence, 48 h; percent of positive-control rescue, neutral wells zero;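 active = Every replicate reaches about 75%, or at least half do and their mean reaches it too, limit read from the data; inconclusive = At least half of replicates reach the limit but their mean does not; inactive = Under half of replicates reach the limit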;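 note: higher means more ATP so stronger rescue from cytokine killing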
Mdm2-MdmX conf: Mdm2-MdmX complex disruptors, retested hits, confirmation, luminescence, single concentration. shares compounds with Mdm2-MdmX inh. actives 55% (n = 10,000). inhibition, % at 8 µM. Mdm2-MdmX binding, luminescent assay; in the data active = inhibition above about 40%
Full FLuc ctr: full-length luciferase signal inhibition, confirmation, counter-screen for Mdm2/MdmX interaction inhibitor project, cell-based, single concentration, SaOS-2; shares compounds with Mdm2-MdmX inh; inhibition, % at 8 µM; actives 77% (n = 6,200); SaOS-2 full-length luciferase counterscreen, luminescence;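 active = mean inhibition at 8 µM reaching about 37%, which flags the compound as non-specific, limit read from the data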;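 note: p53-null SaOS-2 cells with luciferase driven by a doxycycline-inducible promoter; compound on cells about two nights before reading with doxycycline added after day one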
Each line names hits and unclear results; the compound was inactive in the other large screens (follow-up assays come after a bar, where shown). Most compounds without a hit are left out; they make up all but 5.7% or so of the library.

CCc1nnc(NC(=O)C(NC(=O)c2ccccc2Cl)C(C)C)s1 (configuration not stated)	none
Cn1cc([N+](=O)[O-])c(C(=O)Nc2ccc(-c3nc4ccccc4o3)cc2)n1	CSC inhib 104, Mdm2-MdmX inh 52 (no result: SKKanGAS inh) | Mdm2-MdmX conf 49 | Full FLuc ctr 43
CCOc1ccc(NC(=O)c2cc(Cl)nc3ccccc23)cc1	Mdm2-MdmX inh 51 | Mdm2-MdmX conf inactive | Full FLuc ctr 62
O=C(c1cc(C(=O)NCCc2ccccc2)c(=O)n(CCc2ccccc2)c1)c1cc(Cl)ccc1O	Calb FLC inconclusive, Mdm2-MdmX inh 74 | Mdm2-MdmX conf 54 | Full FLuc ctr 61
COc1ccc(-c2cc(C(F)F)n3ncc(C(=O)N4CCN(C(=O)c5ccco5)CC4)c3n2)cc1	none (no result: Beta cell apopt)
CCN(CC(=O)Nc1c(F)cccc1F)C(=O)c1nn(C)c(=O)c2ccccc12	none (no result: CSC inhib, SKKanGAS inh, Calb FLC, T cruzi inh)
COc1ccc([C@@H]2[C@@H]3C(=O)N(C(C)(C)C)C(=O)[C@@H]3[C@]3(C)C(=O)N(c4cccc(Cl)c4)C(=O)N23)cc1	none
Cc1ccc(SCC(=O)OCC(=O)N(CC(C)C)c2c(N)n(Cc3ccccc3)c(=O)[nH]c2=O)c(C)c1	none
O=[N+]([O-])c1ccccc1/C=C/C=N/Nc1ccc(S(=O)(=O)Nc2ccc(Cl)cc2)cc1[N+](=O)[O-]	Mdm2-MdmX inh 56, T cruzi inh 68 | Mdm2-MdmX conf inactive
CC(C)(C)C(=O)Nc1sc2c(c1C#N)CCC2	none
CC12CN3CC(C)(CN(C1)C3c1ccc(Br)cc1)C2=O (configuration not stated)	none
CC(C)CC(=O)O/N=C1\C(=O)N(Cc2ccc(Cl)cc2)c2ccc([N+](=O)[O-])cc21	Mdm2-MdmX inh 60, T cruzi inh 58 (no result: CSC inhib) | Mdm2-MdmX conf inactive
CCOC(=O)c1ccc(N=C2S/C(=C\c3cc(C)n(-c4cccnc4)c3C)C(=O)N2C)cc1	Mdm2-MdmX inh 66.3 | Mdm2-MdmX conf inactive
COc1ccc(OC)c(NC(=O)c2cc3c(Cl)nc4ccccc4c3s2)c1	Mdm2-MdmX inh 52.8 | Mdm2-MdmX conf inactive
CN(C)S(=O)(=O)c1ccc(F)c(C(=O)Nc2ccccc2C(=O)NC2CC2)c1	none (no result: CSC inhib, SKKanGAS inh, Calb FLC, T cruzi inh, Beta cell apopt)
Cc1ccc(NC(=O)Cn2nnc(C(=O)NCCc3ccccc3)c2N)c(C)c1	Mdm2-MdmX inh 60.9 (no result: Beta cell apopt) | Mdm2-MdmX conf inactive
O=C1CC(c2ccc3c(c2)OCCO3)Oc2ccccc21 (configuration not stated)	none
CCOC(=O)c1ccc2nc(Nc3nc4ccc(F)cc4s3)sc2c1	Mdm2-MdmX inh 82 | Mdm2-MdmX conf 60 | Full FLuc ctr inactive
CCSC1=C(C#N)C(c2ccc(C)s2)CC(=O)N1 (configuration not stated)	none
Cc1cccc(NC(=O)Nc2cnccn2)c1	none
CC(=O)O/N=C1\C(=O)N(Cc2ccc(C)cc2)c2ccccc21	none (no result: CSC inhib, SKKanGAS inh, Calb FLC, T cruzi inh, Beta cell apopt)
CC(=O)c1ccc(N2CCC(c3cc(-c4ccc(Cl)cc4Cl)n[nH]3)CC2)c([N+](=O)[O-])c1	CSC inhib 118, SKKanGAS inh 80, Mdm2-MdmX inh 52, T cruzi inh 62 | Mdm2-MdmX conf inactive
O=C(Nc1nc(-c2ccccn2)cs1)Nc1ccc(F)cc1F	SKKanGAS inh 90, Mdm2-MdmX inh 59, T cruzi inh 55, Beta cell apopt 77 | Mdm2-MdmX conf 44 | Full FLuc ctr 51
Cc1cc(C)n2nc(N)c(N=Nc3ccc4c(c3)OCO4)c2n1	Mdm2-MdmX inh 57 | Mdm2-MdmX conf inactive
Cc1c(C)c2ccc(OCC(=O)NCCN3CCOCC3)c(C)c2oc1=O	none
COc1ccc(CNC(=O)C2CCN(S(=O)(=O)c3ccc4c(c3)CC(C)N4C(C)=O)CC2)cc1 (configuration not stated)	none
O=C(CCCN1C(=O)/C(=C/c2cccs2)SC1=S)Nc1ccccc1O	Mdm2-MdmX inh 54.1 (no result: CSC inhib) | Mdm2-MdmX conf inactive | Full FLuc ctr 86.9
